{"data": "Assay results collected from several papers", "target": "Homeodomain-interacting protein kinase 1 (HIPK1, Homo sapiens, UniProt Q86Z02)"}
{"SMILES": "Cn1cncc1[C@@](O)(COc1ccc(C#N)cc1-c1ccc(OC(F)(F)F)cc1)c1ccc(C#N)cc1", "observed": "cell-free assay", "method": "competition with immobilised ligand", "concentration": "1 µM", "measurement": "remaining binding", "result": "79%"}
{"SMILES": "Cc1nn(C)cc1-c1nc2c(N3CCN(Cc4ccc(Cl)cc4)CC3)c(Cl)cnc2[nH]1", "observed": "binding", "method": "competition with immobilised ligand", "concentration": "1 µM", "measurement": "remaining binding", "result": "66%"}
{"SMILES": "O=c1[nH]c2ccccc2n1C1CCN(Cc2ccc(-c3[nH]c4cc5ncnc5cc4nc3-c3ccccc3)cc2)CC1", "observed": "cell-free assay", "concentration": "0.5 µM", "measurement": "remaining signal", "result": "106%"}
{"SMILES": "COc1ncccc1-c1cnn2ccc(N3CCN(C(=O)OC(C)C)CC3)nc12", "observed": "binding", "method": "competition with immobilised ligand", "concentration": "1 µM", "measurement": "remaining binding", "result": "92%"}
{"SMILES": "Cn1cc(-c2cc(F)cc(N3CCn4c(cc5c4CCCC5)C3=O)c2CO)cc(Nc2ccc(N3CCN(C4COC4)CC3)cn2)c1=O", "observed": "enzyme activity", "action": "inhibitor", "concentration": "0.1 µM", "measurement": "inhibition", "result": "5%"}
{"SMILES": "Nc1ncc(-c2nc(N3CCOCC3)nc(N3CCOCC3)n2)c(C(F)F)n1", "observed": "binding", "method": "competition with immobilised ligand", "concentration": "10 µM", "measurement": "remaining binding", "result": "69%"}
{"SMILES": "Cn1cc(-c2cccc(N3CCc4c(sc5c4CC(C)(C)C5)C3=O)c2CO)cc(Nc2ccncn2)c1=O", "observed": "enzyme activity", "action": "inhibitor", "concentration": "1 µM", "measurement": "inhibition", "result": "-2%"}
{"SMILES": "CC(C)(C)c1cc(C=C(C#N)C#N)cc(Br)c1O", "observed": "enzyme activity", "action": "inhibitor", "concentration": "0.5 µM", "measurement": "remaining activity", "result": "104%"}
